Active and inactive are the calls of the source. No cut-off for these calls is given here.
Tests used:
[1] = target: T1, 2-C-methyl-D-erythritol 2,4-cyclodiphosphate synthase (Burkholderia pseudomallei (strain K96243)) (UniProt Q63T71); test: Binding affinity to Burkholderia pseudomallei IspF by STD NMR analysis
T1 sequence (whole entry): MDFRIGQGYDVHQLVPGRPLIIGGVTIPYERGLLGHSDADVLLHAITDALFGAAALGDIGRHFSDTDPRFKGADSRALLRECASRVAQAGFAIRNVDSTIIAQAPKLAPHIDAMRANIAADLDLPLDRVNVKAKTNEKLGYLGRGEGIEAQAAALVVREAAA

[2] = target: T2, 2-C-methyl-D-erythritol 2,4-cyclodiphosphate synthase (Burkholderia pseudomallei (strain K96243), UniProt Q63T71); test: Binding affinity to Burkholderia pseudomallei IspF at pH 7.4 measured by isothermal titration calorimetry method; conditions: read-out: Kd(app)
T2 sequence (Q63T71 whole entry): T1 sequence (whole entry)
Method in brief: (§1)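 ITC titration of BpIspF with ligand at 25 °C, run in buffer at pH 6.0, 7.4 or 8.0 as set by the line. Fits gave Kb, ΔG°, ΔH°, -TΔS° and stoichiometry. Ligand concentration was set from the tryptophan extinction coefficient. The pH 6.0/7.4 ratio compares the apparent Kd from these two runs.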

[3] = target: T1, 2-C-methyl-D-erythritol 2,4-cyclodiphosphate synthase (Burkholderia pseudomallei (strain K96243)); test: Binding affinity to Burkholderia pseudomallei IspF assessed as change in free energy at pH 7.4 measured by isothermal titration calorimetry method; method in brief: as §1
[4] = target: T1, 2-C-methyl-D-erythritol 2,4-cyclodiphosphate synthase (Burkholderia pseudomallei (strain K96243)); test: Binding affinity to Burkholderia pseudomallei IspF assessed as change in entropy at pH 7.4 measured by isothermal titration calorimetry method; method in brief: as §1
[5] = target: T1, 2-C-methyl-D-erythritol 2,4-cyclodiphosphate synthase (Burkholderia pseudomallei (strain K96243)); test: Binding affinity to Burkholderia pseudomallei IspF assessed as change in enthalpy at pH 7.4 measured by isothermal titration calorimetry method; method in brief: as §1
[6] = target: T3, 2-C-methyl-D-erythritol 2,4-cyclodiphosphate synthase (Escherichia coli (strain K12)) (UniProt P62617); test: Binding affinity to Escherichia coli IspF assessed as change in free energy at pH 7.4 measured by isothermal titration calorimetry method
T3 sequence (whole entry): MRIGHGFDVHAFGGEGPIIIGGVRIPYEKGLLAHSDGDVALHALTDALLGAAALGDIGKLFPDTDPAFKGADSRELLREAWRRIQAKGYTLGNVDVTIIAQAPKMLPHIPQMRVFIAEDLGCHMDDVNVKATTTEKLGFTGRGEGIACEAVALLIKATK

[7] = target: T1, 2-C-methyl-D-erythritol 2,4-cyclodiphosphate synthase (Burkholderia pseudomallei (strain K96243)); test: Binding affinity to Burkholderia pseudomallei IspF assessed as change in free energy at pH 6 measured by isothermal titration calorimetry method; method in brief: as §1
[8] = target: T1, 2-C-methyl-D-erythritol 2,4-cyclodiphosphate synthase (Burkholderia pseudomallei (strain K96243)); test: Binding affinity to Burkholderia pseudomallei IspF assessed as change in enthalpy at pH 6 measured by isothermal titration calorimetry method; method in brief: as §1
[9] = target: T1, 2-C-methyl-D-erythritol 2,4-cyclodiphosphate synthase (Burkholderia pseudomallei (strain K96243)); test: Binding affinity to Burkholderia pseudomallei IspF assessed as change in enthalpy at pH 8 measured by isothermal titration calorimetry method; method in brief: as §1
[10] = target: T4, 2-C-methyl-D-erythritol 2,4-cyclodiphosphate synthase (Escherichia coli (strain K12), UniProt P62617); test: Binding affinity to Escherichia coli IspF at pH 7.4 measured by isothermal titration calorimetry method; conditions: read-out: Kd(app)
T4 sequence (P62617 whole entry): T3 sequence (whole entry)

[11] = target: T1, 2-C-methyl-D-erythritol 2,4-cyclodiphosphate synthase (Burkholderia pseudomallei (strain K96243)); test: Binding affinity to Burkholderia pseudomallei IspF assessed as change in free energy at pH 8 measured by isothermal titration calorimetry method; method in brief: as §1
[12] = target: T1, 2-C-methyl-D-erythritol 2,4-cyclodiphosphate synthase (Burkholderia pseudomallei (strain K96243)); test: Binding affinity to Burkholderia pseudomallei IspF assessed as change in entropy at pH 8 measured by isothermal titration calorimetry method; method in brief: as §1
[13] = target: T1, 2-C-methyl-D-erythritol 2,4-cyclodiphosphate synthase (Burkholderia pseudomallei (strain K96243)); test: Ratio of apparent Kd for Burkholderia pseudomallei IspF at pH 6 to apparent Kd for Burkholderia pseudomallei IspF at pH 7.4; method in brief: as §1
[14] = target: T2, 2-C-methyl-D-erythritol 2,4-cyclodiphosphate synthase; test: Binding affinity to Burkholderia pseudomallei IspF at pH 8 measured by isothermal titration calorimetry method; conditions: read-out: Kd(app); method in brief: as §1
[15] = target: T2, 2-C-methyl-D-erythritol 2,4-cyclodiphosphate synthase; test: Binding affinity to Burkholderia pseudomallei IspF at pH 6 measured by isothermal titration calorimetry method; conditions: read-out: Kd(app); method in brief: as §1
[16] = target: T1, 2-C-methyl-D-erythritol 2,4-cyclodiphosphate synthase (Burkholderia pseudomallei (strain K96243)); test: Binding affinity to Burkholderia pseudomallei IspF assessed as change in entropy at pH 6 measured by isothermal titration calorimetry method; method in brief: as §1

SMILES: CC(C)=CCC/C(C)=C/COP(=O)(O)OP(=O)(O)O
- Activity [1]: inactive

SMILES: N[C@H](Cc1c[nH]c2ccccc12)C(=O)NO
- Kd [2]: 64 µM
- deltaG [3]: -5.7 kcal/mol
- -TdeltaS [4]: 0.9 kcal/mol
- deltaH [5]: -6.65 kcal/mol

SMILES: N[C@@H](Cc1c[nH]c2ccccc12)C(=O)O [TRYPTOPHAN]
- Kd [2]: > 1000 µM

SMILES: N[C@H](Cc1c[nH]c2ccccc12)C(=O)O [D-TRYPTOPHAN]
- Kd [2]: > 1000 µM

SMILES: N[C@@H](Cc1c[nH]c2ccccc12)C(=O)NO
- deltaG [6]: -6.4 kcal/mol
- deltaG [7]: -4.19 kcal/mol
- deltaH [8]: 1.1 kcal/mol
- Activity [1]: Active
- Kd [2]: 36 µM
- deltaG [3]: -6.1 kcal/mol
- deltaH [9]: -8.3 kcal/mol
- Kd [10]: 22 µM
- deltaG [11]: -6.29 kcal/mol
- -TdeltaS [12]: 2 kcal/mol
- Ratio [13]: 25
- Kd [14]: 24 µM
- Kd [15]: 848 µM
- -TdeltaS [16]: -5.2 kcal/mol
